# From PubChem BioAssay
# An excerpt weighted towards active compounds, which were near 6.7% of everything screened.
# CSC inhib: cancer stem cell viability inhibitors, primary screen, luminescence | cancer stem cell-like cells viability | inhibition, % at 7.5 µM | 300,000 compounds, 1.1% hits | AID 2717, 2010; in the data active means inhibition above about 75%; tested in HMLE shEcad cells
# Beta apoptosis: inhibitors of cytokine-induced beta cell apoptosis, primary screen, luminescence; INS-1E cytokine-induced death, ATP luminescence, 48 h; percent of positive-control rescue, neutral wells zero; protection from apoptosis, % (test concentration not listed); 300,000 compounds, 0.8% hits; AID 435005, 2010;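 active means Every replicate reaches about 75%, or at least half do and their mean reaches it too, limit read from the data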;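 further: 0% = cytokine-treated negative control wells and 100% = positive control rescue; higher means more ATP so stronger rescue from cytokine killing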
# CHOP inh: inhibitors of CHOP promoter induction, primary screen, cell-based, unfolded protein response, luciferase reporter | CHO-K1 CHOP-promoter luciferase, tunicamycin-induced, 15-18 h | inhibition, % at 10 µM | 220,000 compounds, 3.8% hits | AID 2732, 2010;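 active means compounds that reduced the stress-induced luciferase reporter signal by more than about 70% of percent inhibition, limit read from the data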;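 further: 0% = tunicamycin plus vehicle and 100% = wells without tunicamycin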
# T cruzi repl: inhibitors of intracellular T. cruzi growth, primary screen, luminescence, NIH3T3 host cells | 300,000 compounds, 1.4% hits | AID 1885, 2009 | T. cruzi beta-gal in NIH3T3, 90 h | inhibition, % (test concentration not listed);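 active means mean inhibition across valid replicates above about 55%, limit read from the data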;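 further: signal also drops with host cell toxicity which is not excluded here; 0% = plate median of DMSO wells and 100% = zero luminescence signal; higher percent means less beta-gal luminescence so fewer parasites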
#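 System – NIH/3T3 host cells with β-galactosidase reporter T. cruzi · Doses – single 50 nL compound addition per well in DMSO · Reagent – 5000 T. cruzi trypomastigotes/well · Medium – Low-serum DMEM with 2% FBS · Timing – ≥90 h infection period, 3 h prior cell attachment · Evaluation – parasite load inhibition, % · Technique – GalScreen luminescence, 60 min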
# PREPL inhibitor: PREPL enzyme inhibitors, primary screen, biochemical, fluorescence polarization; Prolyl endopeptidase-like (Homo sapiens), Q4J6C6; recombinant PREPL, fluorescence polarization activity-based probe; inhibition, % at 5.96 µM; 320,000 compounds, 0.68% hits; AID 2751, 2010; in the data active means inhibition above about 43%;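 further: 0% = enzyme with DMSO and 100% = wells lacking enzyme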
# NR3A LBD binder: binders of NR3A ligand-binding domain, primary screen, biophysical, differential scanning fluorimetry, uHTS. NR3A LBD differential scanning fluorimetry, Tm shift; 0% = protein alone, 100% = glycine-bound protein. 340,000 compounds, 2.5% hits. Glutamate receptor ionotropic, NMDA 3A (GRIN3A) ligand-binding domain. Tm shift relative to glycine control, % at 25 µM;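 active means melting temperature shift of at least 10% of the positive control shift, at one fixed dose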
# * = called active by the depositor; . = not tested or not shown.
SMILES,CSC inhib,Beta apoptosis,CHOP inh,T cruzi repl,PREPL inhibitor,NR3A LBD binder
COc1ccc2cc3cc(C(=O)NCCN4CCc5ccccc5C4)oc3nc2c1,0,1,24,48,-11,1
O=C(Cc1ccccc1)Nc1cccc([N+](=O)[O-])c1,1,-2,6,-4,-5,-3
FC(F)(F)c1cc(-c2ccccc2)nc(NCc2cccs2)n1,-13,2,75*,23,2,-30
O=C(CNC(=O)c1ccccc1F)OCc1nc2ccc(Cl)cc2n1CCO,.,0,.,.,24,2
CSc1nc(Cl)c(C#N)c(-c2ccc(C)cc2)n1,11,3,43,0,2,2
Cc1cc(C)cc(NC(=O)CSc2nc3c(oc4ccccc43)c(=O)n2-c2ccccc2)c1,6,-1,9,55*,-21,-1
O=C(/C=C/c1cn(CC(O)CN2CCCCC2)c2ccccc12)c1ccccc1 (centres undefined),.,.,-15,14,.,0
COc1ccc(OC)c(C(=O)NC(CC(N)=O)c2ccc(N3CCC(Cc4ccccc4)CC3)c([N+](=O)[O-])c2)c1 (centres undefined),2,-9,.,-2,-2,-8
O=C(NCCN1C(=O)CSC1=O)c1ccccc1,9,-3,-12,.,20,1
COCCCNC(=S)N1CCN(C(=O)C(=O)Nc2ccc(C(=O)OC)cc2)CC1,-31,-4,19,-23,1,-2
COc1ccc(-c2cc(C(F)(F)F)nc(SCC(N)=O)n2)cc1,8,-5,19,-13,22,-3
CCN(CC)c1ccc(NC(=O)/C=C/c2cc(Br)ccc2OC)cc1,.,5,58,47,-4,-2
COc1ccc([N+](=O)[O-])cc1NC(=O)Nc1ccc(OC)c(OC)c1,3,-4,20,6,13,-6
Cc1ccc(C(=O)NCC(=O)NCCCc2ccccc2)cc1,-15,1,.,0,-11,5
O=C(Nc1ccc(Cl)c(Cl)c1)C1CC(=O)N(c2ccc(Br)cc2)C1 (centres undefined),55,4,11,15,-34,28*
O=C1C[C@@H]2c3c(cccc3CN1Cc1ccccc1Br)C[C@@H](O)[C@H]2O,.,.,.,.,.,-2
Cc1ccc(C(=O)N/C(=C/c2ccccc2)C(=O)NCC2CCCO2)cc1 (centres undefined),-8,.,-9,20,-5,0
CCN(CC)c1ccc(NC(=O)COc2ccc(C#N)cc2)cc1S(=O)(=O)Nc1ccc(OC)cc1,14,16,10,29,-7,7
CCC(C)NC(=O)c1c(N)n(/N=C/c2ccccn2)c2nc3ccccc3nc12 (centres undefined),.,7,37,62*,10,4
CC(C)(Oc1ccc(Cl)cc1)C(=O)NC1=NN(c2ccccc2)C(=O)C1,112*,-2,25,-8,2,1
CN1CCC2(CC1)N=C(c1ccc(F)cc1)C(=S)N2C(=O)c1ccc(C(C)(C)C)cc1,37,-3,81*,30,-2,2
CC(=O)c1ccc(NC(=O)c2ccc(COc3ccccc3[N+](=O)[O-])o2)cc1,11,0,53,-24,-22,13*
Cc1nn(Cc2ccccc2Cl)c2sc(C(=O)Nc3nccs3)cc12,7,1,84*,32,-32,-12
Clc1ccc(N2CCN(c3ccnc(Cl)n3)CC2)cc1,2,.,.,35,13,14*
Cc1ccc(-c2nc(CS(=O)(=O)CC(=O)N3CCc4ccccc4C3)c(C)o2)cc1,-5,-4,72*,2,-24,-2
O=C(Nc1nc2ccc(S(=O)(=O)N3CCCCC3)cc2s1)c1ccncc1,7,-1,-5,17,-1,-7
CCOC(=O)C1(Cc2ccc(OC)cc2)CCN(C(=O)c2cc(C)on2)CC1,0,-4,.,-8,17,0
COc1ccc2c(c1)c1ncn(CCN3CCNCC3)c(=O)c1n2C,3,-3,74*,-3,10,1
